Data from ChEMBL document CHEMBL1122384, “Synthesis and evaluation of 24-(isopropyl[75Se]seleno)chol-5-en-3 beta-ol” (J Med Chem, 1983).

Legend:
[1] = test system: Rattus norvegicus; assay: Tested for distribution of radioactivity in female rat tissue at 21 day after intravenous administration in adrenal; assay type: ADME, organism-based; conditions: in vivo, 504 h
Procedure, shortened: (§1)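 Female Fischer 344 rats (160–180 g), food and water ad libitum, received 5–10 μCi i.v. via lateral tail vein (1 mL Tween 80–EtOH–saline) under light Et₂O anesthesia. At each time they were anesthetized and decapitated, and organs were rinsed in saline, blotted, weighed and gamma counted. Values are % dose/g, mean and range of 3 rats.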

[2] = test system: Rattus norvegicus; assay: Tested for distribution of radioactivity in female rat tissue at 6 hr after intravenous administration in adrenal; assay type: ADME, organism-based; conditions: in vivo; procedure, shortened: as §1
[3] = test system: Rattus norvegicus; assay: Tested for distribution of radioactivity in female rat tissue at 18 hr after intravenous administration in liver; assay type: ADME, organism-based; conditions: in vivo; procedure, shortened: as §1
[4] = Adrenal/Tissue ratio calculated from percent dose per gram of tissue determined after 1 day intravenous administration from blood; assay type: functional
Procedure, shortened: (§2)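 Female Fischer 344 rats (160–180 g), fed ad libitum. Steroid dissolved in EtOH, formulated in Tween 80–EtOH–saline, 5–10 μCi in 1 mL given into a lateral tail vein under light Et₂O anesthesia. Organs removed 1 day post-injection, rinsed, blotted, weighed and gamma counted, 3 rats per time point. Ratios taken from adrenal vs tissue % dose/g.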

[5] = test system: Rattus norvegicus; assay: Tested for distribution of radioactivity in female rat tissue at 14d ay after intravenous administration in ovaries; assay type: ADME, organism-based; conditions: in vivo; procedure, shortened: as §1
[6] = test system: Rattus norvegicus; assay: Tested for distribution of radioactivity in female rat tissue at 1 hr after intravenous administration in ovaries; assay type: ADME, organism-based; conditions: in vivo; procedure, shortened: as §1
[7] = Adrenal/Tissue ratio calculated from percent dose per gram of tissue determined after 1 day intravenous administration from spleen; assay type: functional; procedure, shortened: as §2
[8] = Adrenal/Tissue ratio calculated from percent dose per gram of tissue determined after 1 day intravenous administration from kidney; assay type: functional; procedure, shortened: as §2
[9] = test system: Rattus norvegicus; assay: Tested for distribution of radioactivity in female rat tissue at 3 day after intravenous administration in adrenal; assay type: ADME, organism-based; conditions: in vivo, 72 h; procedure, shortened: as §1
[10] = species on record: Homo sapiens; assay: Adsorbed radiation dose value was calculated to human total body; assay type: functional
Procedure, shortened: (§3)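 Human absorbed radiation dose estimated by the standard MIRD method from rat tissue distribution (% dose/g, 1 h–21 days) and excretion data. Excretion came from three individually caged female rats, with urine and feces collected daily over 21 days.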

[11] = test system: Rattus norvegicus; assay: Tested for distribution of radioactivity in female rat tissue at 7 day after intravenous administration in liver; assay type: ADME, organism-based; conditions: in vivo, 168 h
Procedure, shortened: (§4)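 Female Fischer 344 rats (160–180 g), food and water ad libitum. Se-75-labeled steroid dissolved in EtOH, formulated in Tween 80–EtOH–saline; 5–10 μCi in 1 mL injected into a lateral tail vein under light Et₂O anesthesia. At each time point, 3 rats killed by decapitation under Et₂O. Organs rinsed with saline, blotted, weighed and gamma counted. Values are % dose/g, mean and range.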

[12] = test system: Rattus norvegicus; assay: Tested for distribution of radioactivity in female rat tissue at 6 hr after intravenous administration in ovaries; assay type: ADME, organism-based; conditions: in vivo; procedure, shortened: as §4
[13] = test system: Rattus norvegicus; assay: Tested for distribution of radioactivity in female rat tissue at 14d ay after intravenous administration in kidney; assay type: ADME, organism-based; conditions: in vivo; procedure, shortened: as §1
[14] = test system: Rattus norvegicus; assay: Tested for distribution of radioactivity in female rat tissue at 1 hr after intravenous administration in kidney; assay type: ADME, organism-based; conditions: in vivo; procedure, shortened: as §1
[15] = test system: Rattus norvegicus; assay: Tested for distribution of radioactivity in female rat tissue at 7 day after intravenous administration in adrenal; assay type: ADME, organism-based; conditions: in vivo, 168 h; procedure, shortened: as §4
[16] = test system: Rattus norvegicus; assay: Tested for distribution of radioactivity in female rat tissue at 21 day after intravenous administration in blood; assay type: ADME, organism-based; conditions: in vivo, 504 h; procedure, shortened: as §1
[17] = Adrenal/Tissue ratio calculated from percent dose per gram of tissue determined after 1 day intravenous administration from ovaries; assay type: functional; procedure, shortened: as §2
[18] = test system: Rattus norvegicus; assay: Tested for distribution of radioactivity in female rat tissue at 3 day after intravenous administration in liver; assay type: ADME, organism-based; conditions: in vivo, 72 h; procedure, shortened: as §1
[19] = test system: Rattus norvegicus; assay: Tested for distribution of radioactivity in female rat tissue at 7 day after intravenous administration in blood; assay type: ADME, organism-based; conditions: in vivo, 168 h; procedure, shortened: as §4
[20] = species on record: Homo sapiens; assay: Adsorbed radiation dose value was calculated to human small intestine; assay type: functional; procedure, shortened: as §3
[21] = test system: Rattus norvegicus; assay: Tested for distribution of radioactivity in female rat tissue at 24 hr r after intravenous administration in kidney; assay type: ADME, organism-based; conditions: in vivo; procedure, shortened: as §1
[22] = test system: Rattus norvegicus; assay: Tested for distribution of radioactivity in female rat tissue at 14d ay after intravenous administration in adrenal; assay type: ADME, organism-based; conditions: in vivo; procedure, shortened: as §1
[23] = test system: Rattus norvegicus; assay: Tested for distribution of radioactivity in female rat tissue at 24 hr r after intravenous administration in ovaries; assay type: ADME, organism-based; conditions: in vivo; procedure, shortened: as §1
[24] = test system: Rattus norvegicus; assay: Tested for distribution of radioactivity in female rat tissue at 24 hr r after intravenous administration in adrenal; assay type: ADME, organism-based; conditions: in vivo; procedure, shortened: as §1
[25] = test system: Rattus norvegicus; assay: Tested for distribution of radioactivity in female rat tissue at 3 day after intravenous administration in blood; assay type: ADME, organism-based; conditions: in vivo, 72 h; procedure, shortened: as §1
[26] = test system: Rattus norvegicus; assay: Tested for distribution of radioactivity in female rat tissue at 24 hr r after intravenous administration in blood; assay type: ADME, organism-based; conditions: in vivo; procedure, shortened: as §1
[27] = test system: Rattus norvegicus; assay: Tested for distribution of radioactivity in female rat tissue at 6 hr after intravenous administration in blood; assay type: ADME, organism-based; conditions: in vivo; procedure, shortened: as §1
[28] = test system: Rattus norvegicus; assay: Tested for distribution of radioactivity in female rat tissue at 24 hr r after intravenous administration in liver; assay type: ADME, organism-based; conditions: in vivo; procedure, shortened: as §1

Which results are given for `CC(C)[Se]CCC[C@H](C)[C@H]1CC[C@H]2[C@@H]3CC=C4C[C@@H](O)CC[C@]4(C)[C@H]3CC[C@]12C`?
Dose/g [1]: 15.22%; Dose/g [2]: 35.61%; Dose/g [3]: 2.78%; Ratio [4]: 67.3; Dose/g [5]: 2.83%; Dose/g [6]: 2.24%; Ratio [7]: 19.2; Ratio [8]: 30; Dose/g [9]: 32.32%; Dose [10]: 1.8 rd mCi-1; Dose/g [11]: 0.68%; Dose/g [12]: 4.95%; Dose/g [13]: 0.91%; Dose/g [14]: 1.31%; Dose/g [15]: 29.5%; Dose/g [16]: 0.11%; Ratio [17]: 9; Dose/g [18]: 0.99%; Dose/g [19]: 0.26%; Dose [20]: 3.5 rd mCi-1; Dose/g [21]: 1.59%; Dose/g [22]: 18.23%; Dose/g [23]: 5.29%; Dose/g [24]: 47.75%; Dose/g [25]: 0.38%; Dose/g [26]: 0.71%; Dose/g [27]: 2.08%; Dose/g [28]: 1.76%
